The text below walks through data of ChEMBL document CHEMBL1128576, “Time-resolved ligand exchange reactions: kinetic models for competitive inhibitors with recombinant human renin” (J Med Chem, 1995).

Series [1] can be described thus: Half life period of the compound. Format: ADME. In outline:
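Half-life was calculated as ln2/koff (first-order decay). koff came from paired fluorescent-probe ligand exchange with recombinant human renin: 5.0×10^-8 M renin, 5.0×10^-7 M probe, pH 7.4 HEPES/octyl glucoside buffer, 37 °C, 5-min preincubation. The two curves were fitted simultaneously, with the probe rate constants held fixed.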

Series [2] addresses T1, Renin (Homo sapiens) (UniProt P00797).
T1 sequence (whole entry): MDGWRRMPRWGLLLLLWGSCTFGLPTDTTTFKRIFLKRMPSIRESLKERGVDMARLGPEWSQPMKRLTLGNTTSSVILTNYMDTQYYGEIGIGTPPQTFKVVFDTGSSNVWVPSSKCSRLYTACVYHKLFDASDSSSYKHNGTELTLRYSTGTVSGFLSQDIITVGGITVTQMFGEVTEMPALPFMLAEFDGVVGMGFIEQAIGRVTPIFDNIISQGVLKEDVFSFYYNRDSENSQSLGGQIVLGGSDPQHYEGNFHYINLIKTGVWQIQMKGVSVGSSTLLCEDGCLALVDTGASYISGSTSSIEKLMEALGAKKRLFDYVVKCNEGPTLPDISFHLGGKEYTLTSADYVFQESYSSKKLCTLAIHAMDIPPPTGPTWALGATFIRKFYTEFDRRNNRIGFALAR
Kind of series: (§1) Component […] rate constant by the compound against Renin was determined. Further details: unit not given here.

Series [3] deals with T1, Renin (Homo sapiens). The description is as §1.

The half-life is the time in which the quantity being followed falls by half. The compound `CC(C)C[C@H](O)[C@H](O)[C@H](CC1CCCCC1)NC(=O)[C@@H](CC(=O)N(CC(=O)N(C)CCC(=O)N1CCOCC1)[C@@H](C)c1ccccc1)Cc1csc(N)n1` showed a half-life in series [1] of 8.9 min. Further, the Koff on Renin (Homo sapiens) [2] was 0.0013. Besides, the k on on Renin (Homo sapiens) [3] is 2e+06 M⁻¹ s⁻¹.
Compound `CC(C)C[C@H](O)[C@H](O)[C@H](CC1CCCCC1)NC(=O)[C@@H](CC(=O)N(CC(=O)N(C)CCc1ccccn1)CC1CCCCCC1)Cc1csc(N)n1` gave a half-life in series [1] of 49.4 min. This compound also yielded a Koff at Renin (Homo sapiens) [2] of 0.000234. Besides, on Renin (Homo sapiens) [3], the k on is 8.63e+06 M⁻¹ s⁻¹.
Consider `COC1(CN(CC(=O)N(C)CCc2ccccn2)C(=O)C[C@@H](Cc2csc(N)n2)C(=O)N[C@@H](CC2CCCCC2)[C@@H](O)[C@@H](O)CC(C)C)CCCCC1`, for which the half-life in series [1] was determined as 6.6 min. Also, the Koff at Renin (Homo sapiens) [2] came out at 0.00175. The same compound yielded a k on on Renin (Homo sapiens) [3] of 2.28e+06 M⁻¹ s⁻¹.
In the same order, the values of `CC(C)C[C@H](O)[C@H](O)[C@H](CC1CCCCC1)NC(=O)[C@@H](CC(=O)N(CC(=O)N(C)CCN(C)C(=O)N1CCOCC1)[C@@H](C)c1ccccc1)Cc1csc(N)n1` are 8.7 min, 0.00133 and 5.43e+06 M⁻¹ s⁻¹.
On the same counts, the results for `CC(C)C[C@H](O)[C@H](O)[C@H](CC1CCCCC1)NC(=O)[C@@H](CC(=O)N(CC(=O)N(C)CCc1ccccn1)CC1CCCCC1)Cc1csc(N)n1` are 41.3 min, 0.00028 and 5.93e+06 M⁻¹ s⁻¹.
On the same counts, the results for `CC(C)C[C@H](O)[C@H](O)[C@H](CC1CCCCC1)NC(=O)[C@@H](CC(=O)N(CC(=O)N(C)CCN1CCOCC1)[C@@H](C)c1ccccc1)Cc1csc(N)n1` are 2.4 min, 0.00481 and 2.07e+06 M⁻¹ s⁻¹.
Consider `CC(C)C[C@H](O)[C@H](O)[C@H](CC1CCCCC1)NC(=O)[C@@H](CC(=O)N(CC(=O)N(C)CCc1ccccn1)CC1(C)CCCCC1)Cc1csc(N)n1`, for which, in series [1], the half-life came to 20.3 min. On Renin (Homo sapiens) [2], this compound yielded a Koff of 0.000569. The compound also had a k on on Renin (Homo sapiens) [3] of 1.22e+07 M⁻¹ s⁻¹.
In the same order, the values of `CC(C)C[C@H](O)[C@H](O)[C@H](CC1CCCCC1)NC(=O)[C@@H](CC(=O)N(CC(=O)N(C)CCc1ccccn1)[C@@H](C)c1ccccc1)Cc1csc(N)n1` are 8.6 min, 0.00135 and 6.68e+06 M⁻¹ s⁻¹.
